# Compound activity as filed in PubChem.
# The list is not random: actives were taken first. Their share in the collection is about 2.9%.
# TRPC4 block – inhibitors of mouse TRPC4 channel, primary screen, Fluo4 calcium, HEK293 TRPC4beta/mu-opioid cells. 300,000 tested, 0.39% active. Short transient receptor potential channel 4 (Mus musculus), Q9QUQ5. DAMGO-evoked Fluo4 calcium flux; hits give low values. B-score at 10 µM;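 active = B-score over 3 SD under the library average, no early fluorescence shift, positive overall ratio signal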
#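 Material: HEK293 cells with stable TRPC4beta plus mu-opioid receptor expression / Probe or stimulus: DAMGO in two steps, submaximal then maximal / Compound: single concentration per test compound / Technique: kinetic Fluo4 fluorescence imaging of calcium influx / Read-out: per-well B score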
# Kir21 block – inhibitors of mouse Kir2.1 inward-rectifier potassium channel; HEK293-Kir2.1, FluxOR thallium flux fluorescence; hits give low values; Inward rectifier potassium channel 2 (Mus musculus), P35561; AID 1672, 2009; B-score at 10 µM; 310,000 tested, 0.85% active;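 active = fluorescence ratio B-score at or below minus 3 SD of library scores, with starting-brightness B-score within 2 SD, cut at about -4.2 in these data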;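 note: channel flux triggered by added potassium and thallium sulfate stimulus; B-score of peak minus minimum fluorescence over baseline after thallium stimulus; more negative B-score means stronger Kir2.1 block with less thallium influx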
# Target sequence (P35561 whole entry, looked up): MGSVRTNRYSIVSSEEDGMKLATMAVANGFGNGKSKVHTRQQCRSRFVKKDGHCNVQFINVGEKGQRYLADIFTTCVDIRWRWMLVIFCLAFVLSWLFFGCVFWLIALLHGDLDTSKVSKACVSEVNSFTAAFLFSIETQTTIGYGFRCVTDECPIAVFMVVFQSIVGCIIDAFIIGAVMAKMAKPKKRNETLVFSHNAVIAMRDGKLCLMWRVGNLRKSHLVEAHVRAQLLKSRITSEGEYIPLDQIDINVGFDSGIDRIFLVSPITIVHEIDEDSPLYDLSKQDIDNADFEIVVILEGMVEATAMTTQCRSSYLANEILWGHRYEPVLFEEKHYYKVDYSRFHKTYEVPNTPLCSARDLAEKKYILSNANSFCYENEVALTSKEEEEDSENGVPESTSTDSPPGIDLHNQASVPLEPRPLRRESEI
# TRPC4 act – activators of mouse TRPC4 channel, primary screen, Fluo4 calcium, HEK293 TRPC4beta/mu-opioid cells | AID 2237, 2010 | Fluo4 calcium fluorescence; hits give high values | B-score at 10 µM | 310,000 tested, 0.49% active;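 active = B-score above 5 SD of library B-scores, and initial fluorescence ratio not above library mean plus 5 SD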;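 note: positive B-score marks a calcium rise read as TRPC4 activation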
#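 Incubation: 45 min room-temperature Fluo4 loading, 110 s read / System: HEK293 cells stably co-expressing mouse TRPC4beta and mu-opioid receptor / Signal: Fluo4 fluorescence, kinetic / Control set: buffer (low) and maximal DAMGO (high) / Measure: integrated baseline-normalised fluorescence ratio, converted to per-well B score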
# TRPC6 inh – mouse TRPC6 channel inhibitors, primary screen, cell-based, HEK293, membrane potential dye; Short transient receptor potential channel 6 (Mus musculus), Q61143; ACh-evoked depolarization; hits give low values; B-score at 10 µM; 310,000 tested, 1.1% active;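 active = B-score under library mean minus 3 SD, initial fluorescence not abnormally high, positive integrated signal ratio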;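 note: B-score derived from integrated fluorescence ratio over the kinetic read; more negative B-score means stronger inhibition of depolarization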
# TRPC6 activator – mouse TRPC6 channel activators, primary screen, cell-based, HEK293, membrane potential dye; Short transient receptor potential channel 6 (Mus musculus), Q61143; HEK293-TRPC6 membrane potential dye fluorescence; hits give high values; B-score at 10 µM; 310,000 tested, 0.13% active; AID 2550, 2010;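 active = B-score of the integrated fluorescence ratio above library mean plus 3 SD, and starting fluorescence ratio within library mean plus 5 SD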;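 note: higher score means more depolarization so channel activation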
# TRPC4 potent – positive allosteric modulators of TRPC4, primary screen, cell-based, mouse TRPC4beta, HEK293 mu-opioid, Fluo-4 calcium. 310,000 tested, 0.42% active. Short transient receptor potential channel 4 (Mus musculus), Q9QUQ5. B-score at 10 µM. DAMGO EC20, Fluo-4 Ca2+ flux; hits give high values;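 active = B-score of calcium response area above 5 SD of library B-scores, with initial fluorescence ratio within 5 SD of library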;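 note: B-score of integrated fluorescence ratio over time as area under calcium response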
# TRPC4 sel inh 2 – second check of whether TRPC6 inhibitors also affect mouse TRPC4. AID 2776. 920 tested, 42% active. HEK293 TRPC4/MOR, membrane potential dye fluorescence; channel activated by saturating DAMGO dose. inhibition, % at 10 µM. shares compounds with TRPC6 inh;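 active = compounds whose fluorescence signal differed from control wells by over 3 SD, either direction, in both duplicate plates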
# TRPC4 spec – mouse TRPC4 modulation by TRPC6 hits, confirmation, selectivity assay for TRPC6 inhibitor project, cell-based, HEK293 TRPC4/mu-opioid, membrane potential dye; 920 tested, 61% active; activity change, negative = inhibition, % at 10 µM; AID 2777, 2010; membrane potential fluorescence; shares compounds with TRPC6 inh;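 active = rise or fall in signal beyond 3 SD of buffer-only wells in both replicate plates, either sign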;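 note: integrated kinetic ratio of fluorescence range over baseline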
# HEK293 MPD ctr 2-1 – nonspecific membrane potential effects, parental HEK293, confirmation, counter-screen for TRPC6 inhibitor project, cell-based, second counter screen | shares compounds with TRPC6 inh | parental HEK293 membrane potential dye fluorescence; maximal acetylcholine challenge after compound addition | signal change vs control, % at 10 µM | 920 tested, 31% active | AID 2779, 2010;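 active = membrane potential signal moving either way by over 3 SD of the maximum-effect control, in both duplicate plates, meaning non-specific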
# HEK293 MPD ctr-1 – membrane potential modulation in parental HEK293, confirmation, counter-screen for TRPC6 inhibitor project, cell-based. AID 2780, 2010. shares compounds with TRPC6 inh. 920 tested, 60% active. membrane potential signal change, % at 10 µM. parental HEK293 membrane potential dye fluorescence;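 active = membrane potential signal shifting up or down by more than 3 SD of buffer-only wells, on both duplicate plates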
# HEK293 MPD ctr-2 – parental HEK293 membrane potential modulation, confirmation, counter-screen for TRPC6 modulator project, cell-based. shares compounds with TRPC6 inh. membrane potential dye fluorescence. membrane potential signal change, % at 10 µM. 2,400 tested, 51% active. AID 488924, 2010;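 active = membrane potential signal moves up or down beyond 5 SD from buffer-only wells, on both duplicate plates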
# HEK293 MPD ctr 2-2 – parental HEK293 nonspecific activity of TRPC6 modulators, second screen; membrane potential dye fluorescence; after compound, maximal acetylcholine stimulation; inhibition, % at 10 µM; 2,400 tested, 14% active; shares compounds with TRPC6 inh;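 active = membrane potential signal drops by more than 5 SD from the mean control signal, in both duplicate plates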;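 note: plate controls were acetylcholine ECmax control wells for no effect and buffer only wells for full effect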
# TRPC4/MOR mod – TRPC4 modulation by TRPC6 hit compounds, confirmation, selectivity assay for TRPC6 modulator project, cell-based, HEK293 TRPC4/mu-opioid, membrane potential dye, mouse. membrane potential fluorescence. 2,400 tested, 69% active. shares compounds with TRPC6 inh. percent change from control (negative = decrease, positive = increase), % at 10 µM;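 active = membrane potential signal moved up or down beyond 5 SD of buffer control wells, in both duplicate plates, actives on both sides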;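 note: plate controls were assay buffer wells for no effect and DAMGO maximal-effect wells for full effect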
# TRPC4 ctr inh 2 – second selectivity test of TRPC6 modulators against mouse TRPC4; HEK293 TRPC4/mu-opioid, membrane potential dye fluorescence; stimulated with maximal-effect DAMGO; 2,400 tested, 55% active; inhibition, % at 10 µM; AID 488928; shares compounds with TRPC6 inh;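 active = drop in membrane potential signal beyond 5 SD of the control wells in both duplicate plates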;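 note: TRPC4 counter screen for TRPC6 hits run under conditions tuned for TRPC6 not TRPC4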
# TRPC6 block conf – mouse TRPC6 channel inhibitors, confirmation, HEK293 cells, membrane potential dye, duplicate | shares compounds with TRPC6 inh | ACh-evoked depolarization | inhibition, % at 10 µM | 3,300 tested, 43% active | AID 488960, 2010;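 active = fluorescence ratio falls more than 5 SD below the full-stimulation control mean, in both duplicate runs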;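 note: integrated fluorescence ratio of peak minus minimum over baseline after agonist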
# TRPC6 act confirm – mouse TRPC6 channel activators, confirmation, HEK293 cells, membrane potential dye, duplicate. shares compounds with TRPC6 inh. HEK293-TRPC6 membrane potential dye fluorescence, FDSS. activation, % at 10 µM. 2,800 tested, 11% active. AID 488961, 2010;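 active = ratio signal rise beyond 5 SD above unstimulated control wells' mean, seen in both duplicate runs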;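 note: plate controls were buffer EC0 wells for no effect and acetylcholine ECmax response for full effect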
# Starred values were filed as active, the others as inactive; i = inactive; . = not tested or not shown.
SMILES,TRPC4 block,Kir21 block,TRPC4 act,TRPC6 inh,TRPC6 activator,TRPC4 potent,HEK293 MPD ctr-2,HEK293 MPD ctr 2-2,TRPC4/MOR mod,TRPC4 ctr inh 2,TRPC6 block conf,TRPC6 act confirm,others
Cc1onc(-c2c(F)cccc2Cl)c1C(=O)NC(=S)Nc1c(C)n(C)n(-c2ccccc2)c1=O,i,0.08,i,-9.22*,i,i,.,.,.,.,i,i,TRPC4 sel inh 2=i;TRPC4 spec=i;HEK293 MPD ctr 2-1=38.5%*;HEK293 MPD ctr-1=i
CCCCN(C(=O)COC(=O)COc1c(C)cc(C)cc1C)c1c(N)n(CCC)c(=O)[nH]c1=O,i,1.52,i,i,i,i,.,.,.,.,.,.,
CCN1C(=O)/C(=C/c2ccc(N3CCCC3)cc2)NC1=S,i,-5.76,i,i,29.9*,i,359.0%*,i,235.0%*,i,i,43.5%*,
CCCc1cc(=O)oc2cc(C)cc(OCC(=O)NCCCN3CCCC3=O)c12,i,-0.8,i,i,i,i,.,.,.,.,.,.,
CCCN1CCCc2cc(CN(CCCN3CCOCC3)C(=O)Nc3ccc(OCC)cc3)ccc21,i,0.02,i,-5.34*,i,i,i,i,i,37.5%*,i,i,
O=C(NCCN1CCOCC1)c1cnn2c(-c3ccccc3)cc(-c3ccccc3)nc12,i,-0.51,i,-7.48*,i,i,.,.,.,.,i,i,TRPC4 sel inh 2=i;TRPC4 spec=i;HEK293 MPD ctr 2-1=i;HEK293 MPD ctr-1=-130.0%*
CCCCn1c(N)c(N(CC(C)C)C(=O)C2CCN(S(=O)(=O)c3ccc(C)cc3)CC2)c(=O)[nH]c1=O,i,0.78,i,i,i,i,.,.,.,.,.,.,
